This note sets out measurements from ChEMBL document CHEMBL4680142, “Thiazolidine-2,4-dione-based irreversible allosteric IKK-β kinase inhibitors: Optimization into in vivo active anti-inflammatory agents” (Eur J Med Chem, 2020).

A short description of data set [1]: Cytotoxicity against non-stimulated mouse RAW264.7 cells upto 10 uM after 24 hrs by MTT assay. Conditions: raw264.7, 24 h; call rule not given here.
The target in data set [2] is T1, Inhibitor of nuclear factor kappa-B kinase subunit beta (Homo sapiens, UniProt O14920).
T1 sequence (O14920 whole entry): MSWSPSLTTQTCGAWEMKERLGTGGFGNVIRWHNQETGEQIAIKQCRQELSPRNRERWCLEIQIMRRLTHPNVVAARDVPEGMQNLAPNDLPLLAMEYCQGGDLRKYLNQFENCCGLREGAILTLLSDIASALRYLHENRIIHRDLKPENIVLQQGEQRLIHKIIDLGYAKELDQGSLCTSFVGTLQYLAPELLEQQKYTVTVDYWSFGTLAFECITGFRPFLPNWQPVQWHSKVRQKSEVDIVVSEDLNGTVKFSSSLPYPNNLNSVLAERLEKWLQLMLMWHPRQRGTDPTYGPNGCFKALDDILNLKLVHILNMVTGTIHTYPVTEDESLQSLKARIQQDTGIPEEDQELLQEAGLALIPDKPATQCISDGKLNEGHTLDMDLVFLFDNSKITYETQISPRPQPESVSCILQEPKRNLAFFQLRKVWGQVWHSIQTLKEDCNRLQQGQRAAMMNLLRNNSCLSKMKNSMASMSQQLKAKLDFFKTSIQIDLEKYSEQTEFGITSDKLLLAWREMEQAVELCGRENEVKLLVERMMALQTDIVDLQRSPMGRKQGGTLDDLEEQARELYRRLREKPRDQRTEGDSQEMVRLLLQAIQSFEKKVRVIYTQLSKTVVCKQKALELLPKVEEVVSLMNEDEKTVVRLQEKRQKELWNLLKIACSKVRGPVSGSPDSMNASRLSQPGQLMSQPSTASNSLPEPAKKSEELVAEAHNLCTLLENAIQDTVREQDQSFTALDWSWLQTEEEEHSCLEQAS
Nature of the data set: Allosteric inhibition of IKKbeta (unknown origin) using 5FAM-GRHDSGLDSMK-NH2 as substrate incubated for 10 mins followed by substrate addition and measured immediately by TR-FRET assay. The gist of the method: (§1)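 Kinetic IMAP TR-FRET run with 0.5 µg/mL IKK2 in 10 mM Tris-HCl pH 7.2, 10 mM MgCl2, 0.05% NaN3, 1 mM DTT, 0.01% Tween-20. Compound (ten doses, 30 to 0.001 µM) pre-incubated with enzyme 10 min, then 1 µM IκBα-derived substrate and 3 µM ATP added. Room temperature. Reactions run 0, 20, 40 or 60 min. Ten-point curves fitted by nonlinear regression.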
(In TR-FRET formats the signal depends on donor and acceptor labels being close together.)

The test system of data set [3] is RAW264.7. Nature of the data set: Antiinflammatory activity against mouse RAW264.7 cells assessed as reduction in LPS-induced NO level incubated for 1 hr followed by LPS stimulation and measured after 24 hrs by Griess reagent based assay. Format: functional, cell-based. The essentials: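 RAW 264.7 cells in 24-well plates received compounds (0.1, 1, 10 µM) or L-NIL 40 µM positive control, then LPS 1 µg/mL for 24 h. Nitrite in the medium measured by Griess reaction as an NO surrogate. Values referenced to levels before and after LPS stimulation.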
(Nitrite, measured by Griess reagent, commonly stands in for NO production.)

Data set [4] has as its system RAW264.7. Nature of the data set: Cytotoxicity against mouse RAW264.7 cells assessed as reduction in cell viability incubated for 24 hrs in presence of LPS by MTT assay. The data set is classed as cell-based. The following applies: RAW264.7, 24 h. The gist of the method:
(§2)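 MTT viability in RAW 264.7 cells seeded at 1×10^5 cells/mL and incubated overnight. Compounds added with or without LPS (1 µg/mL) for 24 h. MTT for 4 h at 37 °C, formazan dissolved in DMSO, absorbance read at 540 nm. IC80 is the concentration reducing viability to 80% with LPS.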

The nature of data set [5]: Metabolic stability in rat plasma assessed as parent compound remaining at 1 uM measured upto 2 hrs by LC-MS/MS analysis. The following applies: read-out: Stabilty. The data set is classed as ADME, cell-free. The essentials:
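Rat plasma incubated with 1 µM compound at 37 °C for 0, 15, 30, 60 and 120 min. After separation, remaining compound quantified by LC-MS/MS as % remaining.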

Data set [6] deals with T2, Inhibitor of nuclear factor kappa-B kinase subunit beta (Homo sapiens) (UniProt O14920).
T2 sequence (whole entry): T1 sequence (O14920 whole entry)
Nature of the data set: Allosteric inhibition of IKKbeta (unknown origin) at 0.001 to 30 uM using 5FAM-GRHDSGLDSMK-NH2 as substrate incubated for 10 mins followed by substrate addition and measured after 20 mins by TR-FRET assay relative to control. The following applies: filed as negative allosteric modulator, dose 0.001-30 µM, time 30.0 min. The gist of the method:
(§3)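 IKK2 (0.5 µg/mL) in 10 mM Tris-HCl pH 7.2, 10 mM MgCl2, 0.05% NaN3, 1 mM DTT, 0.01% Tween-20, room temperature. Compound (30 to 0.001 µM, ten roughly three-fold dilutions) preincubated 10 min with enzyme. Reaction started with 1 µM 5FAM-IκBα peptide and 3 µM ATP, run 0, 20, 40 or 60 min. IMAP binding reagent/terbium donor detection, TR-FRET read at 495/520 nm. Kobs fitted against concentration by nonlinear regression.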

In data set [7] the test system is RAW264.7. The data set is described as follows: Antiinflammatory activity against mouse RAW264.7 cells assessed as reduction in LPS-induced TNF-alpha level at 10 uM incubated for 1 hr followed by LPS stimulation and measured after 24 hrs by ELISA relative to control. The data set is classed as functional. The following applies: time 25 hrs. The essentials: (§4)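 RAW 264.7 cells (DMEM, 10% FBS, 37 °C, 5% CO2) plated at 2×10^5 cells/mL and left overnight. Compounds (0.1, 1, 10 µM) or NS-398 given for 1 h, then LPS 10 ng/mL for 24 h. Culture medium assayed by ELISA: competitive colorimetric for PGE2/TNF-α, mouse DuoSet for TNF-α/IL-6. IC50 is the concentration lowering the mediator to 50%.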
For orientation: ELISA stands for enzyme-linked immunosorbent assay.

In data set [8] the target is T2, Inhibitor of nuclear factor kappa-B kinase subunit beta (Homo sapiens). Nature of the data set: Allosteric inhibition of IKKbeta (unknown origin) at 0.001 to 30 uM using 5FAM-GRHDSGLDSMK-NH2 as substrate incubated for 10 mins followed by substrate addition and measured after 60 mins by TR-FRET assay relative to control. The following applies: filed as negative allosteric modulator, dose 0.001-30 µM, time 70.0 min. The essentials: as §3

Data set [9] shares this target. The data set is described as follows: Allosteric inhibition of IKKbeta (unknown origin) at 0.001 to 30 uM using 5FAM-GRHDSGLDSMK-NH2 as substrate incubated for 10 mins followed by substrate addition and measured after 40 mins by TR-FRET assay relative to control. The following applies: filed as negative allosteric modulator, dose 0.001-30 µM, time 50.0 min. The gist of the method:
as §3

For data set [10], the target named is T1, Inhibitor of nuclear factor kappa-B kinase subunit beta. Nature of the data set: Allosteric inhibition of IKKbeta (unknown origin) using 5FAM-GRHDSGLDSMK-NH2 as substrate incubated for 10 mins followed by substrate addition and measured after 60 mins by TR-FRET assay. The essentials:
as §1

Data set [11] addresses T2, Inhibitor of nuclear factor kappa-B kinase subunit beta (Homo sapiens). The data set is described as follows: Allosteric inhibition of IKKbeta (unknown origin) using 5FAM-GRHDSGLDSMK-NH2 as substrate at 0.001 to 30 uM pretreated for 10 mins followed by substrate addition measured immediately by TR-FRET assay. Conditions: filed as negative allosteric modulator, dose 0.001-30 µM. The essentials:
as §3

Data set [12] concerns RAW264.7. Nature of the data set: Antiinflammatory activity against mouse RAW264.7 cells assessed as reduction in LPS-induced TNF-alpha level incubated for 1 hr followed by LPS stimulation and measured after 24 hrs by ELISA. The data set is classed as functional, cell-based. The gist of the method: as §4
The test system of data set [13] is RAW264.7. Nature of the data set: Cytotoxicity against mouse RAW264.7 cells assessed as reduction in cell viability at 6 uM incubated for 24 hrs by MTT assay. Format: cell-based. The following applies: raw264.7, 24 h. The gist of the method:
as §2

As usually defined, the IC50 is the concentration that gives 50% inhibition. The IC80 is the point of the concentration-response curve where the effect stands at 80%. What is called inhibition is the relative decrease from the control value, in per cent. On to `CN1CCN(CCCCCOc2cccc(N3C(=O)S/C(=C\c4ccc(Oc5ccc([N+](=O)[O-])cc5)cc4)C3=O)c2)CC1`, for which the Activity entry (in [1]; with RAW264.7 [13]) was “Non-Toxic” in each case. Also, the IC50 in [2] is 347 nM; in the data set on RAW264.7 [3] it was more than 10000 nM; in data set [10] it was 219 nM; with RAW264.7 [12], 5220 nM. Moreover, in the data set with RAW264.7 [4], the concentration for an effect of 80% (IC80) is more than 10000 nM. Besides, the remaining at 2 h, 1 µM in data set [5] came to 83.3%. In addition, the inhibition in [6] was -3.68%; in data set [8], -3.88%; in [9], -8.33%; in data set [11] it was -5.63%; in the data set on RAW264.7 [12] (time 25.0 hrs), “Dose-dependent effect”. Further, in the data set on RAW264.7 [7], the inhibition at 10 µM was 84%.

`CN1CCN(CCCOc2ccc(N3C(=O)S/C(=C\c4ccc(Oc5ccc(C#N)cc5)cc4)C3=O)cc2)CC1`: the Activity result (in data set [1]; in the data set on RAW264.7 [13]) was “Non-Toxic” throughout. The half-inhibitory concentration (IC50) in [2] was 575 nM; in the data set with RAW264.7 [3], more than 10000 nM; in data set [10] it was 204 nM; in the data set on RAW264.7 [12] it was 6270 nM. For the same molecule, the IC80 with RAW264.7 [4] was more than 10000 nM. Moreover, the remaining at 2 h, 1 µM in [5] was found to be 73.6%. For the same molecule, the inhibition is -7.14% in data set [6], -0.38% in [8], -4.47% in data set [9] and -9.33% in data set [11]. Moreover, in the data set with RAW264.7 [7], the inhibition at 10 µM stood at 80%.
